According to ChEMBL document CHEMBL1130017, “Rationally designed inhibitors of inosine monophosphate dehydrogenase” (J Med Chem, 1997):

Legend:
[1] = target: T1, Inosine-5'-monophosphate dehydrogenase 2 (Homo sapiens, UniProt P12268); test: Concentration required for 50% inhibition of human Inosine-5'-monophosphate dehydrogenase 2 using Spectrophotometric assay
Summary of the method: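 Human type II IMPDH, 25 nM final, added to start the reaction. Mix holds 50 µM IMP, 100 µM NAD and varying inhibitor in 0.1 M potassium phosphate pH 7.4, 0.1 M KCl, 3 mM EDTA, 1 mM DTT and 100 µg/mL BSA. NADH formation is followed by absorbance at 340 nm in 1 cm cells. Fractional activity relative to the uninhibited rate is taken against inhibitor concentration.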

[2] = target: T1, Inosine-5'-monophosphate dehydrogenase 2; test: First order rate constant for inactivation of human Inosine-5'-monophosphate dehydrogenase 2
Summary of the method: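 Human type II IMPDH (2 µM) incubated at 23 °C with 20 µM compound (10-fold excess) in 0.1 M potassium phosphate pH 7.9, 0.5 M KCl, 3 mM EDTA, 10 mM DTT and 100 µg/mL BSA. Aliquots taken over time are assayed with 200 µM IMP and 400 µM NAD (8× Km). k_inact comes from a nonlinear first-order fit of remaining activity versus incubation time.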

`O=P(O)(O)OC[C@@H]1OC(n2cnc3c(O)nc(/C=C/c4ccccc4)nc32)[C@@H](O)[C@H]1O` (stereo partly drawn) gave an IC50 [1] of 37 µM.

Molecule `O=c1[nH]c(CF)nc2c1ncn2C1O[C@@H](COP(=O)(O)O)[C@H](O)[C@@H]1O` (stereo partly drawn) has an IC50 [1] of 1.2 µM.

Work on `O=P(O)(O)OC[C@@H]1OC(n2cnc3c(O)nc(C(F)(F)F)nc32)[C@@H](O)[C@H]1O` (stereo partly drawn) yielded an IC50 [1] greater than 1000 µM.

`O=P(O)(O)OC[C@@H]1OC(n2cnc3c(O)nc(CCc4ccccc4)nc32)[C@@H](O)[C@H]1O` (stereo partly drawn) was tested, and the IC50 [1] was 460 µM.

`O=P(O)(O)OC[C@@H]1OC(n2cnc3c(O)nc(CF)nc32)[C@@H](O)[C@H]1O` (stereo partly drawn) showed a k obs [2] of 0.0164 s⁻¹.

For `Cc1nc(O)c2ncn(C3O[C@@H](COP(=O)(O)O)[C@H](O)[C@@H]3O)c2n1` (stereo partly drawn), the IC50 [1] was greater than 1000 µM.

In the case of `O=c1[nH]c(CO)nc2c1ncn2C1O[C@@H](COP(=O)(O)O)[C@H](O)[C@@H]1O` (stereo partly drawn), the IC50 [1] is reported as 132 µM.

For `C=Cc1nc(O)c2ncn(C3O[C@@H](COP(=O)(O)O)[C@H](O)[C@@H]3O)c2n1` (stereo partly drawn), the k obs [2] was 0.0144 s⁻¹.

`O=c1[nH]c(CCl)nc2c1ncn2C1O[C@@H](COP(=O)(O)O)[C@H](O)[C@@H]1O` (stereo partly drawn) showed an IC50 [1] of 1.32 µM.

With `C=Cc1nc2c(ncn2C2O[C@@H](COP(=O)(O)O)[C@H](O)[C@@H]2O)c(=O)[nH]1` (stereo partly drawn) the IC50 [1] was 1 µM.

Work on `O=P(O)(O)OC[C@@H]1OC(n2cnc3c(O)nc(CCl)nc32)[C@@H](O)[C@H]1O` (stereo partly drawn) yielded a k obs [2] of 0.0528 s⁻¹.

Work on `O=P(O)(O)OC[C@@H]1OC(n2cnc3c(O)nc(C(F)F)nc32)[C@@H](O)[C@H]1O` (stereo partly drawn) yielded an IC50 [1] greater than 1000 µM.

In the case of `O=P(O)(O)OC[C@@H]1OC(n2cnc3c(O)nc(C(O)O)nc32)[C@@H](O)[C@H]1O` (stereo partly drawn), the IC50 [1] is reported as 0.44 µM.
